Usually IC50 stands for the concentration needed to halve the response being measured. For orientation: Ki means a measure of affinity in units of concentration, obtained from inhibition or displacement.

The test system of test [1] is MDA-MB-231. The test can be described thus: Cytotoxicity against human MDA-MB-231 cells assessed as reduction in cell viability after 48 hrs under hypoxic conditions by MTT assay. It counts as functional, cell-based. As to conditions: for IC50: MDA-MB-231, 48 h. A digest of the protocol:
(§1)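 Cells cultured in high-glucose DMEM with 20% FBS at 37 °C and 5% CO2, seeded at 1x10^4/well, then dosed 24 h later (0–200 μM) for 48 h. Hypoxia: 1% O2, 5% CO2, balance N2 in a hypoxic workstation; normoxia: 20% O2 in air, 5% CO2. MTT (1 mg/ml) for 30 min at 37 °C, formazan dissolved in DMSO, A550. Untreated control set to 100%; quadruplicates, ≥3 cell batches, mean ± S.E.M.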
A general note: Tetrazolium dyes change colour on reduction, which living cells bring about.

The target of test [2] is Carbonic anhydrase 12 (Homo sapiens, UniProt O43570).
Sequence of Carbonic anhydrase 12 (O43570 whole entry): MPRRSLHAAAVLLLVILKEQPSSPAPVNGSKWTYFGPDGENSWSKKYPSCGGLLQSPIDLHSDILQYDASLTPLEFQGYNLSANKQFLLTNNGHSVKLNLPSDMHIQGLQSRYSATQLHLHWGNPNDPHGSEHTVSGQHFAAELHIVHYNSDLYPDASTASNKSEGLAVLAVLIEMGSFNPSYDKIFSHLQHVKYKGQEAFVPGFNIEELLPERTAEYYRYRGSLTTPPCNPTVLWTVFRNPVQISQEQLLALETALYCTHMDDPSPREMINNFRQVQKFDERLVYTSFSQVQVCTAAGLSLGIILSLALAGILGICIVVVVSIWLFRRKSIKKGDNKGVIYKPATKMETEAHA
Test [3] has as its system PC-3. The test can be described thus: Cytotoxicity against human PC3 cells assessed as cell viability at 30 uM after 48 hrs under hypoxic conditions by MTT assay (reference value: 100%). As to conditions: PC-3, 48 h, read-out: Activity. Format: functional. The method, boiled down:
as §1

Test [4] has as its system HT-29. Nature of the test: Cytotoxicity against human HT-29 cells assessed as cell viability at 100 uM after 48 hrs under hypoxic conditions by MTT assay (reference value: 100%). It counts as functional. As to conditions: Homo sapiens, HT-29, 48 h; read-out: Activity. A digest of the protocol:
as §1

The test system of test [5] is MDA-MB-231. The test can be described thus: Cytotoxicity against human MDA-MB-231 cells assessed as cell viability at 200 uM after 48 hrs under hypoxic conditions by MTT assay (reference value: 100%). It counts as functional. As to conditions: MDA-MB-231, 48 h, read-out: Activity. The method, boiled down:
as §1

Test [6] relates to HT-29. Nature of the test: Cytotoxicity against human HT-29 cells assessed as cell viability at 100 uM after 48 hrs under normoxic conditions by MTT assay (reference value: 100%). It counts as functional. As to conditions: Homo sapiens, HT-29, 48 h; read-out: Activity. A digest of the protocol:
as §1

For test [7], the system named is MDA-MB-231. The test can be described thus: Cytotoxicity against human MDA-MB-231 cells assessed as cell viability at 30 uM after 48 hrs under hypoxic conditions by MTT assay (reference value: 100%). Format: functional. As to conditions: MDA-MB-231, 48 h, read-out: Activity. A digest of the protocol: as §1
Test [8] deals with HT-29. The test can be described thus: Cytotoxicity against human HT-29 cells assessed as reduction in cell viability after 48 hrs under hypoxic conditions by MTT assay. Format: functional, cell-based. As to conditions: for IC50: HT-29, 48 h. A digest of the protocol: as §1
Test [9] concerns PC-3. The test can be described thus: Cytotoxicity against human PC3 cells assessed as cell viability at 30 uM after 48 hrs under normoxic conditions by MTT assay (reference value: 100%). Format: functional. As to conditions: PC-3, 48 h, read-out: Activity. A digest of the protocol:
as §1

The subject of test [10] is HT-29. Nature of the test: Cytotoxicity against human HT-29 cells assessed as cell viability at 30 uM after 48 hrs under normoxic conditions by MTT assay (reference value: 100%). As to conditions: Homo sapiens, HT-29, 48 h; read-out: Activity. It counts as functional. The method, boiled down: as §1
Test [11] relates to HT-29. The test can be described thus: Cytotoxicity against human HT-29 cells assessed as cell viability at 200 uM after 48 hrs under hypoxic conditions by MTT assay (reference value: 100%). As to conditions: Homo sapiens, HT-29, 48 h; read-out: Activity. It counts as functional. A digest of the protocol:
as §1

The species named for test [12] is Homo sapiens. Nature of the test: Selectivity ratio of Ki for carbonic anhydrase 2 (unknown origin) to Ki for carbonic anhydrase 9 (unknown origin).
Test [13] deals with PC-3. Nature of the test: Cytotoxicity against human PC3 cells assessed as cell viability at 200 uM after 48 hrs under hypoxic conditions by MTT assay (reference value: 100%). Format: functional. As to conditions: PC-3, 48 h, read-out: Activity. A digest of the protocol: as §1
Test [14] deals with HT-29. The test can be described thus: Cytotoxicity against human HT-29 cells assessed as cell viability at 30 uM after 48 hrs under hypoxic conditions by MTT assay (reference value: 100%). Format: functional. As to conditions: Homo sapiens, HT-29, 48 h; read-out: Activity. The method, boiled down: as §1
For test [15], the system named is PC-3. The test can be described thus: Cytotoxicity against human PC3 cells assessed as cell viability at 100 uM after 48 hrs under hypoxic conditions by MTT assay (reference value: 100%). Format: functional. As to conditions: PC-3, 48 h, read-out: Activity. The method, boiled down: as §1
The target of test [16] is Carbonic anhydrase 9 (Homo sapiens, UniProt Q16790). Nature of the test: Inhibition of carbonic anhydrase 9 (unknown origin) preincubated for 15 mins by stopped flow CO2 hydration assay.
In test [17] the test system is PC-3. Nature of the test: Cytotoxicity against human PC3 cells assessed as cell viability at 100 uM after 48 hrs under normoxic conditions by MTT assay (reference value: 100%). Format: functional. As to conditions: PC-3, 48 h, read-out: Activity. The method, boiled down: as §1
Test [18] has as its system HT-29. Nature of the test: Cytotoxicity against human HT-29 cells assessed as reduction in cell viability after 48 hrs under normoxic conditions by MTT assay. It counts as functional, cell-based. As to conditions: for IC50: HT-29, 48 h. The method, boiled down:
as §1

In test [19] the test system is MDA-MB-231. Nature of the test: Cytotoxicity against human MDA-MB-231 cells assessed as reduction in cell viability after 48 hrs under normoxic conditions by MTT assay. As to conditions: for IC50: MDA-MB-231, 48 h. It counts as functional, cell-based. A digest of the protocol: as §1
In test [20] the test system is PC-3. The test can be described thus: Cytotoxicity against human PC3 cells assessed as cell viability at 200 uM after 48 hrs under normoxic conditions by MTT assay (reference value: 100%). It counts as functional. As to conditions: PC-3, 48 h, read-out: Activity. A digest of the protocol:
as §1

The test system of test [21] is PC-3. The test can be described thus: Cytotoxicity against human PC3 cells assessed as reduction in cell viability after 48 hrs under hypoxic conditions by MTT assay. Format: functional, cell-based. As to conditions: for IC50: PC-3, 48 h. A digest of the protocol: as §1
Test [22] has as its target Carbonic anhydrase 1 (Homo sapiens, UniProt P00915). Nature of the test: Inhibition of recombinant human cytosolic carbonic anhydrase 1 preincubated for 15 mins by stopped flow CO2 hydration assay.
Test [23] has as its system MDA-MB-231. Nature of the test: Cytotoxicity against human MDA-MB-231 cells assessed as cell viability at 100 uM after 48 hrs under normoxic conditions by MTT assay (reference value: 100%). Format: functional. As to conditions: MDA-MB-231, 48 h, read-out: Activity. A digest of the protocol: as §1
For test [24], the system named is HT-29. The test can be described thus: Cytotoxicity against human HT-29 cells assessed as cell viability at 200 uM after 48 hrs under normoxic conditions by MTT assay (reference value: 100%). Format: functional. As to conditions: Homo sapiens, HT-29, 48 h; read-out: Activity. A digest of the protocol:
as §1

Test [25] has as its system MDA-MB-231. Nature of the test: Cytotoxicity against human MDA-MB-231 cells assessed as cell viability at 100 uM after 48 hrs under hypoxic conditions by MTT assay (reference value: 100%). It counts as functional. As to conditions: MDA-MB-231, 48 h, read-out: Activity. A digest of the protocol: as §1
Test [26] concerns MDA-MB-231. The test can be described thus: Cytotoxicity against human MDA-MB-231 cells assessed as cell viability at 30 uM after 48 hrs under normoxic conditions by MTT assay (reference value: 100%). Format: functional. As to conditions: MDA-MB-231, 48 h, read-out: Activity. A digest of the protocol:
as §1

Test [27] has as its system PC-3. The test can be described thus: Cytotoxicity against human PC3 cells assessed as reduction in cell viability after 48 hrs under normoxic conditions by MTT assay. As to conditions: for IC50: PC-3, 48 h. Format: functional, cell-based. A digest of the protocol:
as §1

In test [28] the test system is MDA-MB-231. Nature of the test: Cytotoxicity against human MDA-MB-231 cells assessed as cell viability at 200 uM after 48 hrs under normoxic conditions by MTT assay (reference value: 100%). It counts as functional. As to conditions: MDA-MB-231, 48 h, read-out: Activity. A digest of the protocol: as §1
For test [29], the target named is Carbonic anhydrase 2 (Homo sapiens, UniProt P00918). Nature of the test: Inhibition of carbonic anhydrase 2 (unknown origin) preincubated for 15 mins by stopped flow CO2 hydration assay.
The subject of test [30] is MDA-MB-231. Nature of the test: Potency index, ratio of cytotoxicity against human MDA-MB-231 cells assessed as reduction in cell viability at 100 uM after 48 hrs under hypoxic conditions by MTT assay to cytotoxicity against human MDA-MB-231 cells assessed as reduction in cell viability at 100 uM after 48 hrs under normoxic conditions by MTT assay. It counts as functional.

The subject of test [31] is HT-29. Nature of the test: Cytotoxicity against human HT-29 cells assessed as cell viability at 300 uM after 48 hrs under hypoxic conditions by MTT assay (reference value: 100%). Format: functional. As to conditions: HT-29, 48 h, read-out: Activity.

Sequence of Carbonic anhydrase 1 (P00915 whole entry): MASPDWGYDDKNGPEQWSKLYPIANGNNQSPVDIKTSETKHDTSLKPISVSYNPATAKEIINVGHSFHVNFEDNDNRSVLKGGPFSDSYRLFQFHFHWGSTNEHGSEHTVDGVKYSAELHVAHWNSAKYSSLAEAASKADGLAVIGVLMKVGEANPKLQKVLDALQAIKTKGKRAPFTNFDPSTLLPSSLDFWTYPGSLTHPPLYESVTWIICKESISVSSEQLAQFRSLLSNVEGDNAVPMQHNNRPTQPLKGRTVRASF

`NS(=O)(=O)c1cc(NC(=O)Nc2ccc3c(c2)OCO3)c(O)c([N+](=O)[O-])c1`: the Activity result in test [1], in [8], in test [18], in test [19], in test [21] and in [27] was “Dose-dependent effect” throughout. The IC50 was more than 200 µM in [1]; 79.5 µM in test [8]; more than 200 µM in test [18]; more than 200 µM in test [19]; more than 200 µM in test [21]; more than 200 µM in test [27]. The results for the Ki in test [2], in test [16] and in [22] were 0.25 µM, 0.15 µM and more than 50 µM, respectively. The viability at 30 µM in test [3] worked out at 101%; in test [7], 105%; in test [9], 80.1%; in [10] it was 71.5%; in test [14], 28.3%; in test [26], 105%. Moreover, the viability at 100 µM in test [4] is 22.8%; in test [6], 62.7%; in test [15] it was 77.5%; in test [17] it was 65.9%; in [23] it was 95%; in test [25] it was 92.2%. The viability at 200 µM in [5] was determined as 67.5%; in test [11], 24.6%; in test [13], 70.2%; in test [20], 61.6%; in test [24] it was 60.4%; in [28] it was 103%. In addition, the Ratio Ki in test [12] came to 30.

`NS(=O)(=O)c1cc(NC(=O)Nc2ccc(C(F)(F)F)cc2)c(O)c([N+](=O)[O-])c1`: the Ki in test [2] is 0.95 µM; in test [29], 0.2 µM; in [16] it was 0.63 µM.

Regarding `NS(=O)(=O)c1cc(NC(=O)Nc2cc(C(F)(F)F)cc(C(F)(F)F)c2)c(O)c([N+](=O)[O-])c1`, the Activity result in test [1], in [8], in test [18], in test [19], in test [21] and in [27] was “Dose-dependent effect” each time. The IC50 came out at 63.2 µM in test [1]; 133 µM in test [8]; 60.2 µM in test [18]; 196 µM in test [19]; 70.6 µM in test [21]; 68.6 µM in test [27]. Further, the results for the Ki in test [2] and in test [16] were 0.46 µM and 0.34 µM, respectively. The viability at 30 µM was determined as 109% in test [3]; 100% in test [7]; 118% in [9]; 102% in test [10]; 98.6% in test [14]; 106% in test [26]. Also, the viability at 100 µM in [4] is 63.6%; in test [6], 22.7%; in test [15], 20.1%; in test [17], 23.4%; in test [23], 101%; in test [25], 19.8%. Besides, the viability at 200 µM in test [5] came out at 20.2%; in [13] it was 19.6%; in test [20], 20.9%; in test [28] it was 45.8%. The Ratio in [30] is 4. The viability at 300 µM in [31] stood at 25.6%. Moreover, the Ratio Ki in test [12] is 5.

The values above are taken from ChEMBL document CHEMBL4261658, “4-Hydroxy-3-nitro-5-ureido-benzenesulfonamides Selectively Target the Tumor-Associated Carbonic Anhydrase Isoforms IX and XII Showing Hypoxia-Enhanced Antiproliferative Profiles” (J Med Chem, 2018).
